In data set [1] the test system is Cynomolgus monkey. The experiment in a line: In vivo inhibition of CYP11B1 in cynomolgus monkey assessed as reduction in ACTH-induced cortisol at 10 mg/kg, po preincubated for 1 hr followed by ACTH challenge and measured after 60 mins by LC/MS-MS analysis. In kind it is ADME, organism-based, Macaca fascicularis. The procedure, abridged: (§1)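 Cynomolgus monkeys preselected as Synacthen responders (at least 2-fold rise in aldosterone, cortisol and corticosterone). Two animals per group. Oral vehicle or compound at 0.01–10 mg/kg in hydroxyethylcellulose/polysorbate 80/paraben suspension (2 mL/kg) at T=0, then 14.5 µg/kg Synacthen i.m. at 1 hr. EDTA blood drawn from -5 min to 24 h. Plasma steroids measured by LC/MS-MS; data shown 60 min after challenge.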

Data set [2] is described as follows: Plasma clearance in iv dosed cynomolgus monkey. The format is ADME, organism-based, Macaca fascicularis.
Data set [3] deals with T1, Cytochrome P450 11B2, mitochondrial (Homo sapiens, UniProt P19099).
T1 sequence (P19099 whole entry): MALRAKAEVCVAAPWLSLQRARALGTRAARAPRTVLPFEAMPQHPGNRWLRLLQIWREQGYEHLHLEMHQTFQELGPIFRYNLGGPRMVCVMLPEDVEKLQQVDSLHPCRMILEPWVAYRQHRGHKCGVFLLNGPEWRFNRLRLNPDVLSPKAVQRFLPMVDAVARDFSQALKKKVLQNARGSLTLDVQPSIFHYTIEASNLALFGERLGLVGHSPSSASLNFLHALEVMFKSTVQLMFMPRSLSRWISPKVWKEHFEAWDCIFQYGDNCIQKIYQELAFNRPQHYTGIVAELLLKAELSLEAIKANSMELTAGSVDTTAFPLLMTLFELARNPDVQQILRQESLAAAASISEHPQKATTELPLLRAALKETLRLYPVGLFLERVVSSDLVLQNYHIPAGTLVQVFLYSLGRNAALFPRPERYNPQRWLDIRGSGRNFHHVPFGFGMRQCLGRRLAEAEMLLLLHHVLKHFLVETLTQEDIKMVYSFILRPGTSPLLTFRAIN
The experiment in a line: Inhibition of human CYP11B2 expressed in human renal leiomyoblastoma cells harboring FDXR/FDX using 1-deoxycorticosterone as substrate by HTRF assay. The format is cell-based. A digest of the protocol: (§2)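 Cells with endogenous FDXR/FDX and no detectable CYP11B activity, stably transfected (CMV promoter, neomycin selection, G-418 400 µg/mL) with CYP11B1 or CYP11B2 of the named species. Assayed in DMEM/F12 with 2.5% charcoal-treated FCS. Substrate 1 µM 11-deoxycorticosterone (B2) or 11-deoxycortisol (B1), 16 hr. Aldosterone or cortisol in supernatant measured by HTRF. IC50 from 4-parameter MMF fit; selectivity factor is the B1/B2 IC50 ratio.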

Data set [4] is described as follows: Protein binding in cynomolgus monkey plasma assessed as unbound fraction at 1 uM by micro-equilibrium dialysis based LC-MS/MS analysis. The format is ADME, cell-free, Macaca fascicularis. The procedure, abridged:
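Equilibrium dialysis of pooled rat or cynomolgus plasma against Soerensen buffer pH 7.4, 12–14 kDa cut-off membrane. Compounds tested in cassettes of 2–5 at 1 μM initial total concentration, with diazepam as control. Dialysis 5 hr at 37 °C under 5% CO₂. Unbound percentage by LC/MS-MS.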
A general note: In equilibrium dialysis free small molecules cross a membrane that holds back macromolecules.

Data set [5] deals with Cynomolgus monkey. The experiment in a line: In vivo inhibition of CYP11B2 in cynomolgus monkey assessed as reduction in ACTH-induced corticosterone at 0.01 to 10 mg/kg, po preincubated for 1 hr followed by ACTH challenge and measured after 60 mins by LC/MS-MS analysis. The format is functional, organism-based. Conditions: Macaca fascicularis. A digest of the protocol: as §1

The nature of data set [6]: Free plasma concentration in cynomolgus monkey at 10 mg/kg. In kind it is ADME, organism-based, Macaca fascicularis. The note with it: in vivo. The procedure, abridged:
(§3)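 Cynomolgus monkeys, 2 per group, given single oral doses of 0.01, 0.1, 1 or 10 mg/kg as a suspension in hydroxyethylcellulose/polysorbate 80/parabens vehicle, 2 mL/kg. Synacthen 14.5 µg/kg given i.m. at 1 hr. Plasma compound levels by LC/MS-MS. Average free exposure calculated from AUC0-7hr and corrected for plasma protein binding.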

The nature of data set [7]: Selectivity ratio of IC50 for cynomolgus monkey CYP11B1 expressed in human G401 cells to IC50 for cynomolgus monkey CYP11B2 expressed in human G401 cells. The format is cell-based. The procedure, abridged:
as §2

Data set [8] addresses T1, Cytochrome P450 11B2, mitochondrial. Briefly: Inhibition of CYP11B2 in H295R cell assessed as reduction in 18-hyroxycorticosterone by LC/MS-MS method.
Data set [9] in a line: Dose normalized AUC in Wister-Han rat at 1 mg/kg, iv or 3 mg/kg, po administered as single dose by LC/MS-MS analysis. The format is ADME, organism-based. Conditions: in vivo. The procedure, abridged:
(§4)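 Male Wistar-Han rats, single dose. IV 1 mg/kg, compound at 0.5 mg/mL in NMP:saline 30/70 (v/v). Oral 3 mg/kg, 0.25 mg/mL in 2% Klucel with 0.1% Polysorbate 80. Three rats per time point. Heparinized blood taken at eight (iv) or seven (po) time points, plasma stored at -20 °C. Plasma levels by LC/MS-MS. Non-compartmental analysis.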

For data set [10], the system named is Cynomolgus monkey. The experiment in a line: In vivo inhibition of CYP11B1 in cynomolgus monkey assessed as reduction in ACTH-induced 11-deoxycortisol at 0.01 to 10 mg/kg, po preincubated for 1 hr followed by ACTH challenge and measured after 60 mins by LC/MS-MS analysis. The format is ADME, organism-based, Macaca fascicularis. A digest of the protocol: as §1

A short description of data set [11]: Free plasma concentration in cynomolgus monkey at 0.1 mg/kg. In kind it is ADME, organism-based, Macaca fascicularis. Conditions: in vivo. The procedure, abridged: as §3
Data set [12] is described as follows: Free plasma concentration in cynomolgus monkey at 0.01 mg/kg. The note with it: in vivo. The format is ADME, organism-based, Macaca fascicularis. A digest of the protocol:
as §3

Data set [13] deals with Cynomolgus monkey. The experiment in a line: In vivo inhibition of CYP11B2 in cynomolgus monkey assessed as reduction in ACTH-induced aldosterone at 0.01 to 10 mg/kg, po preincubated for 1 hr followed by ACTH challenge and measured after 60 mins by LC/MS-MS analysis. In kind it is functional, organism-based. The note with it: Macaca fascicularis. The procedure, abridged: as §1

The nature of data set [14]: Plasma clearance in Wister-Han rat at 1 mg/kg, iv administered as single dose by LC/MS-MS analysis. The format is ADME, organism-based. Conditions: Wistar-Han. The procedure, abridged: as §4
The target in data set [15] is T1, Cytochrome P450 11B2, mitochondrial. Briefly: Inhibition of CYP11B2 in H295R cell assessed as reduction in aldosterone by LC/MS-MS method.
Data set [16] in a line: Permeability of the compound measured at 18 hrs by PAMPA. In kind it is ADME. Conditions: read-out: permeability. A digest of the protocol:
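PAMPA sandwich format. Donor: compound diluted to 150 μM (DMSO <2%) in 0.05 M MOPSO pH 6.5 with 0.5% glycocholic acid. Acceptor: 0.05 M MOPSO pH 6.5. Membrane of 10% egg lecithin with 0.5% cholesterol in dodecane. Donor measured at start; acceptor and donor measured at ~18 hr.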
(The PAMPA barrier holds no transporters, so it reflects passive diffusion.)

The nature of data set [17]: Selectivity ratio of IC50 for human CYP11B1 expressed in human renal leiomyoblastoma cells harboring FDXR/FDX to IC50 for human CYP11B2 expressed in human renal leiomyoblastoma cells harboring FDXR/FDX. The format is cell-based. A digest of the protocol:
as §2

Data set [18] in a line: Intrinsic clearance in rat liver microsomes preincubated for 10 mins followed by NADPH regenerating system addition and measured up to 30 mins by LC/MS-MS analysis. The format is ADME, Microsome. The procedure, abridged:
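Liver microsomes at 0.5 mg protein/mL in 100 mM potassium phosphate, pH 7.4. Compound preincubated 10 min at 37 °C. Intrinsic clearance scaled using the well-stirred liver model.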

Calls of active or inactive are those of the source.

As usually defined, the clearance is the volume of plasma or blood freed of the substance per unit of time. The term IC50 denotes the concentration needed to halve the response being measured. One may read the fraction unbound as the share of the substance not bound to proteins or other matrix. On to `CCS(=O)(=O)N1CC(Oc2cncc(N3C(=O)c4ccc(Cl)cc4C3(C)C)c2)C1`, for which the Activity result is “Toxic” in data set [1] and “Non-Toxic” in [10]. For the same compound, the clearance in [2] turned out to be 4.6 mL/min/kg; in [14], 3.8 mL/min/kg. Besides, the figures for the IC50 in data set [3], in [8] and in [15] were 4 nM, below 1 nM and below 1 nM, respectively. The fraction unbound at 1 µM in data set [4] is 0.138. For the same compound, in [5], the inhibition result is “inactive”. In addition, the entries for the “Cp(f)” value in [6], in data set [11] and in data set [12] were 86.46 ng/mL, 0.825 ng/mL and 0.075 ng/mL, respectively. For the same compound, the Ratio IC50 in [7] is 664; in [17], 162. This compound also returned an AUC/dose in data set [9] of 2123 kg·ng·h/mL/mg. Besides, the inhibition entry in data set [13] was “Active”. Besides, in data set [16], the Papp at 18 h worked out at 4.17 ×10⁻⁶ cm/s. Besides, in data set [18], the predicted hepatic clearance (CLH) is 5 mL/min/kg.
